Reference: ChEMBL document CHEMBL4152320, “Discovery and development of novel salicylate synthase (MbtI) furanic inhibitors as antitubercular agents” (Eur J Med Chem, 2018)
Calls of active or inactive are those of the source. No cut-off for these calls is given here.

Legend:
[1] = test system: Mycobacterium tuberculosis variant bovis BCG; experiment: Inhibition of Mycobacterium bovis BCG salicylate synthase assessed as removal of iron after 15 days by CAS assay
How it was run: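 Same BCG culture in chelated Sauton's with compound, 15 days at 37 °C. Supernatant mixed 1:1 with Universal CAS solution, 10 min room temperature, A630 read; siderophore units = (Ar − As)/Ar × 100, Ar being blank medium with CAS.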

[2] = test system: Mycobacterium tuberculosis variant bovis BCG; experiment: Inhibition of Mycobacterium bovis BCG salicylate synthase assessed as reduction in mycobactin production after 15 days
How it was run: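 M. bovis BCG grown in 7H9, subcultured in chelated Sauton's, diluted 1:1000 into chelated Sauton's with sub-lethal compound concentrations; 15 days at 37 °C. Pelleted cells extracted in ethanol overnight, 0.1 M FeCl3 in ethanol added until colour stable, 1 h room temperature; mycobactins isolated and quantified.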

Structure (SMILES): O=C(O)c1ccc(-c2ccc([N+](=O)[O-])cc2)o1
- inhibition [1]: Dose-dependent effect
- inhibition [2]: Active
